According to article PMC11913021 (Journal of Medicinal Chemistry, 2024):
Changes are numbered by the printed parent chain. Where “and” joins values, the source holds several entries; their conditions need not be identical. Equal values may be shown once.

What was measured:
wild-type PLD1 = molecular target: T1, wild-type PLD1 (Homo sapiens, UniProt Q13393); assay: PLD activity assay in wild-type PLD1-transfected cells; format: cell-based
T1 sequence (Q13393 1-1036 isoform Q13393-2): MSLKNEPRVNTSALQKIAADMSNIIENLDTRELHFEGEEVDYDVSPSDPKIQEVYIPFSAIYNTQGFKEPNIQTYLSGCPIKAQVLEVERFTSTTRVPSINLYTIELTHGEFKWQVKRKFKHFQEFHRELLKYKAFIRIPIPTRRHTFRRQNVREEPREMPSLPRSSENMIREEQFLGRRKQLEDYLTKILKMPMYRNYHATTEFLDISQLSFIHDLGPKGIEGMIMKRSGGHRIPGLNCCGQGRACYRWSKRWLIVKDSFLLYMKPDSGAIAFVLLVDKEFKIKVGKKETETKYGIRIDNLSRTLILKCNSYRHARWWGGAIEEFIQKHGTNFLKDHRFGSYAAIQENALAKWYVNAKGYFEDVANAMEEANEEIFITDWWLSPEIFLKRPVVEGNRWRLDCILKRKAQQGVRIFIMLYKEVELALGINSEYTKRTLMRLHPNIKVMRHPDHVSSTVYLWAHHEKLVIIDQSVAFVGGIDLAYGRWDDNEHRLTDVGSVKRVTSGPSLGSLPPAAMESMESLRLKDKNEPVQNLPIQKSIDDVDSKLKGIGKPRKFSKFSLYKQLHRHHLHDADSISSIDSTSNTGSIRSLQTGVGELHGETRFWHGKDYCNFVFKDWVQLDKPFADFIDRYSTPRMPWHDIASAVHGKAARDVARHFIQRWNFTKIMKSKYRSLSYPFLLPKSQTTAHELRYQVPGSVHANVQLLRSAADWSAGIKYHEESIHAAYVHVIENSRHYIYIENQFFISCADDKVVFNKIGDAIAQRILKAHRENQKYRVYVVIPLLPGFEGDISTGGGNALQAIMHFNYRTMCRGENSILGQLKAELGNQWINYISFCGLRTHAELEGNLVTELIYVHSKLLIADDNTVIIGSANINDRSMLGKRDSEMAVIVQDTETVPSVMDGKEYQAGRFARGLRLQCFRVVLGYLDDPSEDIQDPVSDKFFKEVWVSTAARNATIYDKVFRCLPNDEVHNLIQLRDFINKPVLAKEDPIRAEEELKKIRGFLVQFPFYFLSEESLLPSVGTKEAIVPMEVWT

L425A mutant PLD1 = molecular target: T2, L425A mutant PLD1 (Homo sapiens, UniProt Q13393, L425A); assay: PLD activity assay in L425A mutant PLD1-transfected cells; format: cell-based
T2 sequence (Q13393 1-1036 isoform Q13393-2 L425A): T1 sequence (Q13393 1-1036 isoform Q13393-2) with L425A

HCT116 cells = assay: WST-1 cell viability assay, HCT116; format: cell-based; settings: read-out: IC50 of viability; HCT116, WST-1, 48 h
Procedure, shortened: (§1)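 Cells grown in DMEM or RPMI 1640 with 10% FBS and 1% penicillin/streptomycin at 37 °C, 5% CO2. Seeded at 5 × 10^3 cells/well and held 24 h at 37 °C, then exposed to test compound for 48 h. WST-1 absorbance was read at 450 nm, in triplicate. IC50 was taken as the concentration giving 50% growth inhibition versus control.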

Calu6 lung cancer cells = assay: WST-1 cell viability assay, Calu6; format: cell-based; settings: read-out: IC50 of viability; Calu6, WST-1, 48 h
Procedure, shortened: as §1

A549 cells = assay: IncuCyte cell growth and death assay; format: cell-based; settings: time-dependent
LLC mouse lung cells = assay: LLC lung cancer syngeneic model in C57BL/6 mice; format: in vivo
Procedure, shortened: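 Male C57BL/6 mice (6 weeks old) received 3 × 10^5 LLC cells in PBS subcutaneously in the flank. From day 7 they were randomised to vehicle PO daily or test compound 10 mg/kg PO every other day, for 3 weeks. Tumour IHC used citrate antigen retrieval, blocking with 0.3% H2O2 and 2.5% horse serum, primary antibodies overnight at 4 °C, HRP/ABC with DAB, and hematoxylin counterstain. CD163 was assessed by immunofluorescence.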

[1] = tumor tissue immunofluorescence

N-(3,5-Bis(trifluoromethyl)phenyl)-3-(1H-indol-3-yl)propanamide [3r]
PLD activity (wild-type PLD1): significantly suppressed | PLD activity (L425A mutant PLD1): significantly suppressed | IC50 (HCT116 cells): 29 µM and 29.1 µM | IC50 (Calu6 lung cancer cells): 19 µM | death of A549 cells (A549 cells): increased | proliferation of A549 cells (A549 cells): significantly suppressed | tumor formation (LLC mouse lung cells; 10 mg/kg PO every other day, C57BL/6, LLC): significantly attenuated | apoptosis in tumor tissue (active caspase 3 IHC) (LLC mouse lung cells; IHC): enhanced | proliferation in tumor tissue (Ki67 IHC) (LLC mouse lung cells; IHC): reduced | expression of ’eat-me’ signals (calreticulin) (LLC mouse lung cells; tumor tissue IHC): increased | levels of RAS and downstream molecules (p-ERK, p-Akt, p-IKBα) (LLC mouse lung cells; tumor tissue IHC): decreased | levels of ’don’t eat-me’ signals (CD47, CD24, PD-L1) (LLC mouse lung cells; tumor tissue IHC): reduced | population of CD4^+ and IL-17^+ Th17 cells (LLC mouse lung cells; [1]): increased | population of CD80^+ pro-inflammatory M1 macrophages (LLC mouse lung cells; [1]): increased | population of CD163^+ anti-inflammatory M2 macrophages (LLC mouse lung cells; [1]): decreased | population of cytotoxic CD8^+ T cells (LLC mouse lung cells; [1]): increased | size and weight of the spleen (LLC mouse lung cells; tumor-bearing mice vs vehicle): recovered
